Measured values: ChEMBL document CHEMBL2086239, “Synthesis and biological evaluation of combretastatin-amidobenzothiazole conjugates as potential anticancer agents” (Eur J Med Chem, 2012)
Activity calls are given as the source filed them. The rule behind the calls is not given here.

What was measured:
IMR-32 = test: Cytotoxicity against human IMR32 cells after 48 hrs assessed as inhibition of cell growth at 10 uM after 48 hrs by SRB assay relative to control; assay type: functional; details: IMR-32, 48 h, read-out: GI
How it was run: (§1)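 SRB protein assay in DMEM with 10% FBS at 37 °C, 5% CO2, 100% relative humidity. Cells seeded in 96-well plates, incubated 24 h, then exposed to drug at 10 µM for 48 h and processed per standard protocol. Absorbance read at 560 nm; growth percentage calculated for test wells relative to control wells.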

PC-3 = test: Cytotoxicity against human PC3 cells after 48 hrs assessed as inhibition of cell growth at 10 uM after 48 hrs by SRB assay relative to control; assay type: functional; details: PC-3, 48 h, read-out: GI; how it was run: as §1
K562 = test: Growth inhibition of human K562 cells after 48 hrs by SRB assay; assay type: functional; details: K562, 48 h
How it was run: (§2)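 NCI 60-cell-line screen: after preliminary screening, tested at five dose concentrations on 59 human tumour lines covering leukemia, lung, colon, CNS, melanoma, ovarian, renal, prostate and breast.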

RPMI-8226 = test: Growth inhibition of human RPMI8226 cells after 48 hrs by SRB assay; assay type: functional; details: RPMI-8226, 48 h; how it was run: as §2
EKVX = test: Growth inhibition of human EKVX cells after 48 hrs by SRB assay; assay type: functional; how it was run: as §2
NCI-H522 = test: Growth inhibition of human NCI-H522 cells after 48 hrs by SRB assay; assay type: functional; details: NCI-H522, 48 h; how it was run: as §2
HCT-116 = test: Growth inhibition of human HCT116 cells after 48 hrs by SRB assay; assay type: functional; details: HCT-116, 48 h; how it was run: as §2
KM12 = test: Growth inhibition of human KM12 cells after 48 hrs by SRB assay; assay type: functional; details: KM12, 48 h; how it was run: as §2
SF-268 = test: Growth inhibition of human SF268 cells after 48 hrs by SRB assay; assay type: functional; details: SF-268, 48 h; how it was run: as §2
SF-539 = test: Growth inhibition of human SF539 cells after 48 hrs by SRB assay; assay type: functional; details: SF-539, 48 h
How it was run: (§3)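 NCI 60-cell-line panel, five-dose testing after preliminary screen; sulforhodamine B protein assay in DMEM with 10% FBS, 37 °C, 5% CO2, 100% humidity. Cells seeded and incubated 24 h before compound addition, then exposed 48 h. Absorbance read at 560 nm; growth percentage relative to control wells; GI50 taken as concentration giving 50% growth inhibition.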

SNB-75 = test: Growth inhibition of human SNB75 cells after 48 hrs by SRB assay; assay type: functional; details: SNB-75, 48 h; how it was run: as §3
Malme-3M = test: Growth inhibition of human MALME-3M cells after 48 hrs by SRB assay; assay type: functional; how it was run: as §2
M14 = test: Growth inhibition of human M14 cells after 48 hrs by SRB assay; assay type: functional; details: M14, 48 h; how it was run: as §2
UACC-257 = test: Growth inhibition of human UACC257 cells after 48 hrs by SRB assay; assay type: functional; details: UACC-257, 48 h; how it was run: as §3
UACC-62 = test: Growth inhibition of human UACC62 cells after 48 hrs by SRB assay; assay type: functional; details: UACC-62, 48 h; how it was run: as §3
OVCAR-8 = test: Growth inhibition of human OVCAR8 cells after 48 hrs by SRB assay; assay type: functional; details: OVCAR-8, 48 h; how it was run: as §2
NCI/ADR-RES = test: Growth inhibition of human NCI/ADR-RES cells after 48 hrs by SRB assay; assay type: functional; how it was run: as §2
SK-OV-3 = test: Growth inhibition of human SKOV3 cells after 48 hrs by SRB assay; assay type: functional; details: SK-OV-3, 48 h; how it was run: as §3
RXF 393 = test: Growth inhibition of human RXF393 cells after 48 hrs by SRB assay; assay type: functional; details: RXF 393, 48 h; how it was run: as §2
SN12C = test: Growth inhibition of human SN12C cells after 48 hrs by SRB assay; assay type: functional; how it was run: as §3
UO-31 = test: Growth inhibition of human UO31 cells after 48 hrs by SRB assay; assay type: functional; details: UO-31, 48 h; how it was run: as §3
DU-145 = test: Growth inhibition of human DU145 cells after 48 hrs by SRB assay; assay type: functional; details: DU-145, 48 h; how it was run: as §2
MCF7 = test: Growth inhibition of human MCF7 cells after 48 hrs by SRB assay; assay type: functional; details: MCF7, 48 h; how it was run: as §2
MDA-MB-231 = test: Growth inhibition of human MDA-MB-231 cells after 48 hrs by SRB assay; assay type: functional; details: MDA-MB-231, 48 h; how it was run: as §2
BT-549 = test: Growth inhibition of human BT549 cells after 48 hrs by SRB assay; assay type: functional; details: BT-549, 48 h; how it was run: as §2
T47D = test: Growth inhibition of human T47D cells after 48 hrs by SRB assay; assay type: functional; how it was run: as §3
MDA-MB-468 = test: Growth inhibition of human MDA-MB-468 cells after 48 hrs by SRB assay; assay type: functional; how it was run: as §2
[1] = Inhibition of tubulin polymerization after 30 mins to 1 hr by spectrophotometry
How it was run: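 This was a kit-based tubulin polymerization assay. Kit tubulin in G-PEM buffer was incubated with compounds, and polymerization was followed as optical density at 340 nm for 30 min to 1 h. Inhibition was read as a decrease in OD. Nocodazole and paclitaxel were run as reference destabilizer and stabilizer.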

COc1ccc(/C=C\c2cc(OC)c(OC)c(OC)c2)cc1O [COMBRETASTATIN A4]
inhibition of growth at 10 µM (IMR-32): 89%
inhibition of growth at 10 µM (PC-3): 76%
GI50 (K562): 2 nM
GI50 (RPMI-8226): 3 nM
GI50 (EKVX): 79 nM
GI50 (NCI-H522): 1 nM
GI50 (HCT-116): 3 nM
GI50 (KM12): 5 nM
GI50 (SF-268): 6 nM
GI50 (SF-539): 2 nM
GI50 (SNB-75): 7 nM
GI50 (Malme-3M): 19 nM
GI50 (M14): 2 nM
GI50 (UACC-257): 3 nM
GI50 (UACC-62): 5 nM
GI50 (OVCAR-8): 3 nM
GI50 (NCI/ADR-RES): 1 nM
GI50 (SK-OV-3): 63 nM
GI50 (RXF 393): 2 nM
GI50 (SN12C): 6 nM
GI50 (UO-31): 19 nM
GI50 (DU-145): 1 nM
GI50 (MCF7): 5 nM
GI50 (MDA-MB-231): 1 nM
GI50 (BT-549): 10000 nM
GI50 (T47D): 10000 nM
GI50 (MDA-MB-468): inactive
inhibition [1]: Active

COc1ccc(/C=C\c2cc(OC)c(OC)c(OC)c2)cc1OCC(=O)Nc1nc2ccc(C(F)(F)F)cc2s1
inhibition of growth at 10 µM (IMR-32): 23%
inhibition of growth at 10 µM (PC-3): 42%
GI50 (K562): 3300 nM
GI50 (RPMI-8226): 5480 nM
GI50 (EKVX): 6250 nM
GI50 (NCI-H522): 2890 nM
GI50 (HCT-116): 3290 nM
GI50 (KM12): 3140 nM
GI50 (SF-268): 3850 nM
GI50 (SF-539): 2660 nM
GI50 (SNB-75): 1580 nM
GI50 (Malme-3M): inactive
GI50 (M14): 3580 nM
GI50 (UACC-257): 40000 nM
GI50 (UACC-62): 3900 nM
GI50 (OVCAR-8): 3860 nM
GI50 (NCI/ADR-RES): 2120 nM
GI50 (SK-OV-3): 3290 nM
GI50 (RXF 393): 2270 nM
GI50 (SN12C): 4430 nM
GI50 (UO-31): 3590 nM
GI50 (DU-145): 2510 nM
GI50 (MCF7): 3160 nM
GI50 (MDA-MB-231): 3380 nM
GI50 (BT-549): 5230 nM
GI50 (T47D): 4790 nM
GI50 (MDA-MB-468; MDA-MB-468, 48 h): 2160 nM

COc1ccc(/C=C\c2cc(OC)c(OC)c(OC)c2)cc1OCC(=O)Nc1ccc2nc(C)sc2c1
inhibition of growth at 10 µM (IMR-32): 62%
inhibition of growth at 10 µM (PC-3): 61%
GI50 (K562): 2190 nM
GI50 (RPMI-8226): 1980 nM
GI50 (EKVX): 4050 nM
GI50 (NCI-H522): 2280 nM
GI50 (HCT-116): 3570 nM
GI50 (KM12): 3790 nM
GI50 (SF-268): 3610 nM
GI50 (SF-539): 2560 nM
GI50 (SNB-75): 1550 nM
GI50 (Malme-3M): 2840 nM
GI50 (M14): 3380 nM
GI50 (UACC-257): 1730 nM
GI50 (UACC-62): 2190 nM
GI50 (OVCAR-8): 2120 nM
GI50 (NCI/ADR-RES): 2360 nM
GI50 (SK-OV-3): 5270 nM
GI50 (RXF 393): 5060 nM
GI50 (SN12C): 3530 nM
GI50 (UO-31): 2410 nM
GI50 (DU-145): 3810 nM
GI50 (MCF7): 740 nM
GI50 (MDA-MB-231): 5450 nM
GI50 (BT-549): 3050 nM
GI50 (T47D): 9410 nM
GI50 (MDA-MB-468; MDA-MB-468, 48 h): 2390 nM
